Results reported in ChEMBL document CHEMBL1125384, “Inhibitors of sterol synthesis. 3 beta,25-dihydroxy-5 alpha-cholest-8(14)-en-15-one, an active metabolite of 3 beta-hydroxy-5 alpha-cholest-8(14)-en-15-one” (J Med Chem, 1992).

What was measured:
[1] = target: T1, 3-hydroxy-3-methylglutaryl-coenzyme A reductase (Homo sapiens) (UniProt P04035); assay: % control of HMG-CoA reductase activity in CHO-K1 cells at a concentration of 0.25 uM; type: cell-based; settings: Cricetulus griseus
T1 sequence (whole entry): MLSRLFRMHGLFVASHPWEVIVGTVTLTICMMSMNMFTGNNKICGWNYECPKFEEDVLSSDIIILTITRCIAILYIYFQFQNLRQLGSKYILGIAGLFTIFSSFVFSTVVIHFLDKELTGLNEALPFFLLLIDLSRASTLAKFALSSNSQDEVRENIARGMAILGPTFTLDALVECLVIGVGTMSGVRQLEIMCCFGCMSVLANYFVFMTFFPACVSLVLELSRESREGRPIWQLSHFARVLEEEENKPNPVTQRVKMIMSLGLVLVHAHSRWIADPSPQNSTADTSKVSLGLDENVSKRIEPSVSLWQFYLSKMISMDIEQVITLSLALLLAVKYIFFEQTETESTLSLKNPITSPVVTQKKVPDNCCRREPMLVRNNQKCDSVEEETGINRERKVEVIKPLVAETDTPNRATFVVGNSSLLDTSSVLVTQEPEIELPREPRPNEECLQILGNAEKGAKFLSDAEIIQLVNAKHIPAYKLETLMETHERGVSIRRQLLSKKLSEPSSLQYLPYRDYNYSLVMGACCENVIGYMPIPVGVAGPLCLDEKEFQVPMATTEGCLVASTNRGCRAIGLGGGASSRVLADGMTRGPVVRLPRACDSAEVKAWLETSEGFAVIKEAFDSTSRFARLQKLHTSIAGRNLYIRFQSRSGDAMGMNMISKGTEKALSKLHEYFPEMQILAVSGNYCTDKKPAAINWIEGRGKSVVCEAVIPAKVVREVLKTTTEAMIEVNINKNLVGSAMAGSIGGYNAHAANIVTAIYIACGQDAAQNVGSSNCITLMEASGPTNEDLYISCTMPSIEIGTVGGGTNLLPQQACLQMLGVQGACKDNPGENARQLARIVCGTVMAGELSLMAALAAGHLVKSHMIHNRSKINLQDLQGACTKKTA
How it was run: (§1)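 CHO-K1 cells were exposed to the sterol at 0.0–2.5 μM. HMG-CoA reductase specific activity was measured in pmol min⁻¹ mg⁻¹ protein and expressed as % of the activity in sterol-free control cells. Assays were run in triplicate, with variation given as SD.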

[2] = target: 3-hydroxy-3-methylglutaryl-coenzyme A reductase (Cricetulus griseus) (UniProt P00347); assay: % control of HMG-CoA reductase activity in CHO-K1 cells at a concentration of 0.1 uM
[3] = target: T1, 3-hydroxy-3-methylglutaryl-coenzyme A reductase (Homo sapiens); assay: % control of HMG-CoA reductase activity in CHO-K1 cells at a concentration of 1.0 uM; type: cell-based; settings: Cricetulus griseus; how it was run: as §1
[4] = target: 3-hydroxy-3-methylglutaryl-coenzyme A reductase (Cricetulus griseus) (UniProt P00347); assay: % control of HMG-CoA reductase activity in CHO-K1 cells at a concentration of 0.0 uM
[5] = target: T1, 3-hydroxy-3-methylglutaryl-coenzyme A reductase (Homo sapiens); assay: % control of HMG-CoA reductase activity in CHO-K1 cells at a concentration of 0.5 uM; type: cell-based; settings: Cricetulus griseus; how it was run: as §1
[6] = target: T1, 3-hydroxy-3-methylglutaryl-coenzyme A reductase (Homo sapiens); assay: % control of HMG-CoA reductase activity in CHO-K1 cells at a concentration of 2.5 uM; type: cell-based; settings: Cricetulus griseus; how it was run: as §1

3-hydroxy-3-methylglutaryl-coenzyme A reductase (Cricetulus griseus), sequence (P00347 whole entry, looked up): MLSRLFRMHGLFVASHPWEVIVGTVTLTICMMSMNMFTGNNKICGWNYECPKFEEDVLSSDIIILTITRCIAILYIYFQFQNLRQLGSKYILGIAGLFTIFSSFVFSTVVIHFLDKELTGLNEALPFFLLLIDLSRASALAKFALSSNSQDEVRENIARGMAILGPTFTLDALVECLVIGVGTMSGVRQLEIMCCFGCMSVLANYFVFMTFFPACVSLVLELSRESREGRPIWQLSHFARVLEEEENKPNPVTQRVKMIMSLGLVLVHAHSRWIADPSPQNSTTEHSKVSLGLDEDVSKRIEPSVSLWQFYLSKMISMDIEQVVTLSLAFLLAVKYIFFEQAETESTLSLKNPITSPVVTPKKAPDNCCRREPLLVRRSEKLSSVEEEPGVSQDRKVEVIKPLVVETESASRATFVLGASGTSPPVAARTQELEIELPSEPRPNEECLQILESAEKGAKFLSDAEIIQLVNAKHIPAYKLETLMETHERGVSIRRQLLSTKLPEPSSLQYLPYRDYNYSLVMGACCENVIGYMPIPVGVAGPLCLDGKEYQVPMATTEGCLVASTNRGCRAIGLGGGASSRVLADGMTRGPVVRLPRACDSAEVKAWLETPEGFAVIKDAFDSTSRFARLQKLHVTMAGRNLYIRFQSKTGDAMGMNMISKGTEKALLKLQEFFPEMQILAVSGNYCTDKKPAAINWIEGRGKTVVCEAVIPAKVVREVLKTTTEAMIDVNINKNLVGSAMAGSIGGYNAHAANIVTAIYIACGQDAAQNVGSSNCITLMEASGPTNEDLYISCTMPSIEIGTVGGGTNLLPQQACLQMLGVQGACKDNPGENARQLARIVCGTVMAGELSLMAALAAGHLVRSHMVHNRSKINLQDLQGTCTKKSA

Compound: CC(C)CCC[C@@H](C)[C@H]1CC(=O)C2=C3CC[C@H]4C[C@@H](O)CC[C@]4(C)[C@H]3CC[C@@]21C
- Control [1]: 52.1%
- Control [2]: 61.9%
- Control [3]: 35.8%
- Control [4]: 100%
- Control [5]: 42.2%
- Control [6]: 24.4%

Compound: C[C@H](CCCC(C)(C)O)C1CC(=O)C2=C3CCC4CC(O)CCC4(C)C3CCC21C (some centres not stated)
- Control [1]: 33.5%
- Control [2]: 63.4%
- Control [3]: 34.2%
- Control [4]: 100%
- Control [5]: 32.2%
- Control [6]: 21.5%
